Experimental data from ChEMBL document CHEMBL1135584, “2-Amino-6-arylthio-9-[2-(phosphonomethoxy)ethyl]purine bis(2,2,2-trifluoroethyl) esters as novel HBV-specific antiviral reagents” (J Med Chem, 2002).

What was measured:
Hepatitis B virus = experiment: Concentration required to inhibit 50% of cytoplasmic HBV-DNA synthesis
[1] = Cytotoxic concentration of compound required for 50% extinction of HuH-6 cells; format: functional; settings: Homo sapiens
Procedure, shortened: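 HuH-6 cells (parent of HB611) seeded at 1 × 10⁵ cells/mL, cultured 3 days at 37 °C, 5% CO₂ in DMEM with 10% FBS plus compound; MTS added, further 2 h at 37 °C; viability by absorbance at 490 nm; CC50 determined.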

Human alphaherpesvirus 1 = experiment: Anti-HSV-1 activity of the compound; format: functional, organism-based

Structure (SMILES) | IC50 (Hepatitis B virus) [µM] | CC50 [1] [µM] | IC50 (Human alphaherpesvirus 1) [µM]
COc1cccc(Sc2nc(N)nc3c2ncn3CCOCP(=O)(OCC(F)(F)F)OCC(F)(F)F)c1 | 0.04 | > 1000 | –
Cc1cccc(Sc2nc(N)nc3c2ncn3CCOCP(=O)(OCC(F)(F)F)OCC(F)(F)F)c1 | 0.09 | 150 | –
CCCOc1ccc(Sc2nc(N)nc3c2ncn3CCOCP(=O)(OCC(F)(F)F)OCC(F)(F)F)cc1 | 0.87 | 250 | –
Cc1ccccc1Sc1nc(N)nc2c1ncn2CCOCP(=O)(OCC(F)(F)F)OCC(F)(F)F | 0.08 | 340 | –
Nc1nc(Sc2ccc3ccccc3c2)c2ncn(CCOCP(=O)(OCC(F)(F)F)OCC(F)(F)F)c2n1 | 0.09 | 198 | –
Cc1ccc(Sc2nc(N)nc3c2ncn3CCOCP(=O)(OCC(F)(F)F)OCC(F)(F)F)cc1 | 0.06 | 110 | –
Nc1nc(Sc2ccccc2)c2ncn(CCOCP(=O)(OCC(F)(F)F)OCC(F)(F)F)c2n1 | 0.05 | > 1000 | 25
Nc1nc(Sc2ccc([N+](=O)[O-])cc2)c2ncn(CCOCP(=O)(OCC(F)(F)F)OCC(F)(F)F)c2n1 | 0.52 | 380 | –
CCc1ccc(Sc2nc(N)nc3c2ncn3CCOCP(=O)(OCC(F)(F)F)OCC(F)(F)F)cc1 | 0.4 | 170 | –
Nc1nc(Sc2ccc(OC(F)(F)F)cc2)c2ncn(CCOCP(=O)(OCC(F)(F)F)OCC(F)(F)F)c2n1 | 0.06 | 820 | –
CCOc1ccc(Sc2nc(N)nc3c2ncn3CCOCP(=O)(OCC(F)(F)F)OCC(F)(F)F)cc1 | 0.64 | > 1000 | –
CCCCOc1ccc(Sc2nc(N)nc3c2ncn3CCOCP(=O)(OCC(F)(F)F)OCC(F)(F)F)cc1 | > 1 | 260 | –
CC(C)c1ccc(Sc2nc(N)nc3c2ncn3CCOCP(=O)(OCC(F)(F)F)OCC(F)(F)F)cc1 | 0.98 | 170 | –
COc1ccc(Sc2nc(N)nc3c2ncn3CCOCP(=O)(O)OCC(F)(F)F)cc1 | 0.07 | – | –
Nc1nc(Sc2ccc(Cl)cc2)c2ncn(CCOCP(=O)(OCC(F)(F)F)OCC(F)(F)F)c2n1 | 0.12 | 62 | –
CC(C)COc1ccc(Sc2nc(N)nc3c2ncn3CCOCP(=O)(OCC(F)(F)F)OCC(F)(F)F)cc1 | 0.84 | 100 | –
CC(C)Oc1ccc(Sc2nc(N)nc3c2ncn3CCOCP(=O)(OCC(F)(F)F)OCC(F)(F)F)cc1 | 0.29 | 350 | –
COc1ccccc1Sc1nc(N)nc2c1ncn2CCOCP(=O)(OCC(F)(F)F)OCC(F)(F)F | 0.08 | > 1000 | –
Nc1ncnc2c1ncn2CCOCP(=O)(O)O [ADEFOVIR] | 0.2 | > 1000 | –
COc1ccc(Sc2nc(N)nc3c2ncn3CCOCP(=O)(OCC(F)(F)F)OCC(F)(F)F)cc1 [ALAMIFOVIR] | 0.03 | > 1000 | –
Nc1ccn([C@@H]2CS[C@H](CO)O2)c(=O)n1 [LAMIVUDINE] | 2.2 | > 1000 | –
